According to ChEMBL document CHEMBL3259631, “Identification of the first potent, selective and bioavailable PPARα antagonist” (Bioorg Med Chem Lett, 2014):
Values after ≈ are worked out from the molar mass of the structure shown.

Target: T1, Peroxisome proliferator-activated receptor alpha (Homo sapiens, UniProt Q07869)
T1 sequence (Q07869 whole entry): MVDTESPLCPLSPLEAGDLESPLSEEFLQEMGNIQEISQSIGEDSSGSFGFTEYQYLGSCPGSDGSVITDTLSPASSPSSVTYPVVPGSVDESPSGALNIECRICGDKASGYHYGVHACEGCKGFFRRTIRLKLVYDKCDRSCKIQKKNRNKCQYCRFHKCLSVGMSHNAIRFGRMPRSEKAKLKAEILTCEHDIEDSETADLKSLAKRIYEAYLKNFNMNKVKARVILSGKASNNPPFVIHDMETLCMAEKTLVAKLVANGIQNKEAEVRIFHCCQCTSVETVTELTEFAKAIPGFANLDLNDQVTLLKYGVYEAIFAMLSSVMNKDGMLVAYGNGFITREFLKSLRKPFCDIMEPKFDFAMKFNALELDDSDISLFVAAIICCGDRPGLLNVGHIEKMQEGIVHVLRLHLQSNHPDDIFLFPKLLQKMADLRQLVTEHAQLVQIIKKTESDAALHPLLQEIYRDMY
Test: Agonist activity at human PPAR-alpha
Conditions: not given

Compound | EC50 [µM]
C/C(=C/C(=O)c1ccccc1)N[C@@H](Cc1ccc(OCCc2nc(-c3ccccc3)oc2C)cc1)C(=O)O | 0.24

Test system: Plasma
Test: Drug level in mouse plasma treated with 1 uM 5 after 24 hrs by LC-MS/MS analysis
Type: ADME, cell-free
Conditions: not given

Compound | Drug metabolism
CCn1c(CCCc2ccc(OC(C)(C)C(=O)O)cc2)nn(Cc2ccc(C(C)(C)C)cc2)c1=O | metabolite_detected

Test system: not listed separately
Test: AUC in CD-1 mouse at 30 mg/kg, ip
Type: ADME, organism-based
Set-up: dose 30 mg/kg, route intraperitoneal
Conditions: plasma
Outline: (§1)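 Mouse pharmacokinetics in CD1 mice given a single intraperitoneal dose of 30 mpk, formulated in saline or in 98% saline/2% tween.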

Compound | AUC [ng·h/mL]
CCn1c(CCCc2ccc(-c3ccc(NS(=O)(=O)c4ccc(-c5ccc(OC)cc5)cc4)cc3)cc2)nn(Cc2ccc(C(C)(C)C)cc2)c1=O | 23000

Test system: not listed separately
Test: Cmax in CD-1 mouse at 30 mg/kg, ip after 1 hr
Type: ADME, organism-based
Set-up: dose 30 mg/kg, route intraperitoneal
Conditions: in vivo
Outline: as §1

Compound | Cmax [µM]
CCn1c(CCCc2ccc(-c3ccc(NS(=O)(=O)c4ccc(-c5ccc(OC)cc5)cc4)cc3)cc2)nn(Cc2ccc(C(C)(C)C)cc2)c1=O | 7.2

Target: T1, Peroxisome proliferator-activated receptor alpha
Test: Antagonist activity at human PPAR-alpha assessed as inhibition of GW7647-induced effect after overnight incubation by cell-based luciferase reporter gene assay
Conditions: not given

Compound | IC50 [µM]
CCn1c(CCCc2ccc(CC(C)(C)C(=O)NS(=O)(=O)c3ccccc3)cc2)nn(Cc2ccc(C(C)(C)C)cc2)c1=O | 0.06
CCn1c(CCCc2ccc(-c3cnc(NS(=O)(=O)c4ccccc4)cn3)cc2)nn(Cc2ccc(C(C)(C)C)cc2)c1=O | 0.218
CCn1c(CCCc2ccc(-c3ccc(NS(=O)(=O)c4ccc(-c5ccc(OC)cc5)cc4)cc3)cc2)nn(Cc2ccc(C(C)(C)C)cc2)c1=O | 4.8

Target: T2, Peroxisome proliferator-activated receptor delta (Homo sapiens, UniProt Q03181)
T2 sequence (Q03181 whole entry): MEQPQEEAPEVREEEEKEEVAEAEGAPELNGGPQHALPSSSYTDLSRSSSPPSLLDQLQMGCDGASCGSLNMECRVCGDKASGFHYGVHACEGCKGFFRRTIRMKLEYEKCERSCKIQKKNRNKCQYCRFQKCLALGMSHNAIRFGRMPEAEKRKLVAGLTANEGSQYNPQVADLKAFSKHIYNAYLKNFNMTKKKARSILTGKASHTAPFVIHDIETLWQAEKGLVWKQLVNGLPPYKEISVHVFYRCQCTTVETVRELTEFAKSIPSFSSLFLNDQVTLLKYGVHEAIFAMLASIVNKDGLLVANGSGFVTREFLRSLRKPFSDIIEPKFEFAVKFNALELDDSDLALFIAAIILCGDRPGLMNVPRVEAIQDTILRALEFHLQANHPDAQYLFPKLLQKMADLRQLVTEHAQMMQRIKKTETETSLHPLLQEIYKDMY
Test: Inhibition of human PPAR-delta
Conditions: not given

Compound | IC50 [µM]
CCn1c(CCCc2ccc(-c3ccc(NS(=O)(=O)c4ccc(-c5ccc(OC)cc5)cc4)cc3)cc2)nn(Cc2ccc(C(C)(C)C)cc2)c1=O | > 100

Target: T3, Glucocorticoid receptor (Homo sapiens, UniProt P04150)
T3 sequence (P04150 whole entry): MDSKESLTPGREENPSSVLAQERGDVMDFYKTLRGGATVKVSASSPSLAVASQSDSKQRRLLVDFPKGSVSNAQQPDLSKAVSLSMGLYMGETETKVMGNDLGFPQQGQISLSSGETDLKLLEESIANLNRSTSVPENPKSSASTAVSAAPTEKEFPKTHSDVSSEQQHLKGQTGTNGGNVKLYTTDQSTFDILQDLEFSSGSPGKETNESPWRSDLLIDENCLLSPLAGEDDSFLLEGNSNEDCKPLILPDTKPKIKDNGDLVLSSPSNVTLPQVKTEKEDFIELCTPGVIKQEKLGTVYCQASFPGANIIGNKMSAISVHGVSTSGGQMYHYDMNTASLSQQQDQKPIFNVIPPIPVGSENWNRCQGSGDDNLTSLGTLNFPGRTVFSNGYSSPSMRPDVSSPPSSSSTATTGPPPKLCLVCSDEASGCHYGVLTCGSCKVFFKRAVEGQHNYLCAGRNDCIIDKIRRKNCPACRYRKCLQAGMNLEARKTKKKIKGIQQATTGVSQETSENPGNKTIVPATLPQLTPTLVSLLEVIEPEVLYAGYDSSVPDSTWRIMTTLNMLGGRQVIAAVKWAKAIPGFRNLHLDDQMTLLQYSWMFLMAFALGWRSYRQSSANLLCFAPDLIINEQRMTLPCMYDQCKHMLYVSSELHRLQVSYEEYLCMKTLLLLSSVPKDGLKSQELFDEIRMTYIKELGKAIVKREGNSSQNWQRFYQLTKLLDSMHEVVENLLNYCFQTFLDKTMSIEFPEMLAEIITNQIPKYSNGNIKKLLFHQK
Test: Inhibition of human glucocorticoid receptor
Conditions: not given

Compound | IC50 [µM]
CCn1c(CCCc2ccc(-c3ccc(NS(=O)(=O)c4ccc(-c5ccc(OC)cc5)cc4)cc3)cc2)nn(Cc2ccc(C(C)(C)C)cc2)c1=O | 32

Test system: not listed separately
Test: Solubility of the compound in aqueous buffer at pH 7.4 after 24 hrs by LC-MS/MS analysis
Type: physicochemical
Conditions: not given
Outline: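 Compound from a 10 mM DMSO stock was added to pH 7.4 buffer, vortexed 2 min, then shaken on an orbital shaker for 24 h at room temperature. Samples were then vacuum-filtered through a polycarbonate membrane before measurement.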

Compound | solubility at 24 h [µM]
CCn1c(CCCc2ccc(-c3cnc(NS(=O)(=O)c4ccccc4)cn3)cc2)nn(Cc2ccc(C(C)(C)C)cc2)c1=O | 4.9 (≈ 2.99 µg/mL)
CCn1c(CCCc2ccc(-c3ccc(NS(=O)(=O)c4ccc(-c5ccc(OC)cc5)cc4)cc3)cc2)nn(Cc2ccc(C(C)(C)C)cc2)c1=O | 0.082 (≈ 0.0586 µg/mL)

Test system: not listed separately
Test: Metabolic stability in mouse plasma assessed as compound remaining at 1 uM after 30 mins by LC-MS/MS analysis
Type: ADME, cell-free
Conditions: read-out: Stability
Outline: (§2)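 A 30 mM DMSO stock was diluted to 100 µM in acetonitrile, then spiked into thawed mouse plasma (1 µM final) and incubated at 37 °C. Aliquots were precipitated in acetonitrile containing buspirone, shaken 5 min and centrifuged at 4000g for 10 min. Supernatant was analysed by LC-MS/MS. Percent remaining = concentration at each time / t0 concentration × 100; mean of at least three experiments.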

Compound | remaining at 0.5 h, 1 µM [%]
CCn1c(CCCc2ccc(CC(C)(C)C(=O)NS(=O)(=O)c3ccccc3)cc2)nn(Cc2ccc(C(C)(C)C)cc2)c1=O | 80

Target: Estrogen receptor beta (Homo sapiens, UniProt Q92731)
Sequence (Q92731 whole entry): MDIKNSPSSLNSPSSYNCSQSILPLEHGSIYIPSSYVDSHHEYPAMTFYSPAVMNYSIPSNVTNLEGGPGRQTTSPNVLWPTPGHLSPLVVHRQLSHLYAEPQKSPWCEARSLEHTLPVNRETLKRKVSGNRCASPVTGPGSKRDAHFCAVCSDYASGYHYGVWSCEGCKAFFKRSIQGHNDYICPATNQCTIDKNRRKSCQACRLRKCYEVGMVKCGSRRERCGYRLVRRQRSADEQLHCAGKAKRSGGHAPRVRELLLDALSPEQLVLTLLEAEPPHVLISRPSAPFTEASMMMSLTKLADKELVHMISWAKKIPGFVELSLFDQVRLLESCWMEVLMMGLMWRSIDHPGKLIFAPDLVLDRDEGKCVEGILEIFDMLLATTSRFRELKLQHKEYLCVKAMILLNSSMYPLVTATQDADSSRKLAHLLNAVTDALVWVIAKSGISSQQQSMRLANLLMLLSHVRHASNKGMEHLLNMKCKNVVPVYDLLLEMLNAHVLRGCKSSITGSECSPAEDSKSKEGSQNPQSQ
Test: Inhibition of human estrogen receptor beta
Conditions: not given

Compound | IC50 [µM]
CCn1c(CCCc2ccc(-c3ccc(NS(=O)(=O)c4ccc(-c5ccc(OC)cc5)cc4)cc3)cc2)nn(Cc2ccc(C(C)(C)C)cc2)c1=O | 34.8

Target: T4, Thyroid hormone receptor beta (Homo sapiens, UniProt P10828)
T4 sequence (P10828 whole entry): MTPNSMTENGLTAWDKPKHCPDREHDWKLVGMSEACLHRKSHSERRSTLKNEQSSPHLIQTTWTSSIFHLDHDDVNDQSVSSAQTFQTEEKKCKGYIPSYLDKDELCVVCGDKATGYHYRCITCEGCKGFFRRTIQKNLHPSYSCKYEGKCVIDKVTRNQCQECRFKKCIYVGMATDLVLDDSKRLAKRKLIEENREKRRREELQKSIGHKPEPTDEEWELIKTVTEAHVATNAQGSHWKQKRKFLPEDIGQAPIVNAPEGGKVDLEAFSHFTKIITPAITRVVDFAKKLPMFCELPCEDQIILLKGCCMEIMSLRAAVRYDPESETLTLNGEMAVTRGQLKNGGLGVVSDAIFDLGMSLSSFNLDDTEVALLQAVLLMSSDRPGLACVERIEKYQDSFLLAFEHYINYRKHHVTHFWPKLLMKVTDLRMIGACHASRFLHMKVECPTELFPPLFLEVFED
Test: Inhibition of human thyroid hormone receptor-beta
Conditions: not given

Compound | IC50 [µM]
CCn1c(CCCc2ccc(-c3ccc(NS(=O)(=O)c4ccc(-c5ccc(OC)cc5)cc4)cc3)cc2)nn(Cc2ccc(C(C)(C)C)cc2)c1=O | > 69

Test system: not listed separately
Test: Metabolic stability in mouse plasma assessed as compound remaining at 1 uM after 60 mins by LC-MS/MS analysis
Type: ADME, cell-free
Conditions: read-out: Stability
Outline: as §2

Compound | remaining at 1 h, 1 µM [%]
CCn1c(CCCc2ccc(CC(C)(C)C(=O)NS(=O)(=O)c3ccccc3)cc2)nn(Cc2ccc(C(C)(C)C)cc2)c1=O | 62.3

Test system: Plasma
Test: (§3) Metabolic stability in mouse plasma assessed as compound remaining at 1 uM after 24 hrs by LC-MS/MS analysis
Type: ADME, cell-free
Conditions: 24 h, 1 µM
Outline: as §2

Compound | Stability [%]
CCn1c(CCCc2ccc(-c3cnc(NS(=O)(=O)c4ccccc4)cn3)cc2)nn(Cc2ccc(C(C)(C)C)cc2)c1=O | 131.2

Test system: not listed separately
Test: as §3
Type: ADME, cell-free
Conditions: read-out: Stability
Outline: as §2

Compound | remaining at 24 h, 1 µM [%]
CCn1c(CCCc2ccc(-c3ccc(NS(=O)(=O)c4ccc(-c5ccc(OC)cc5)cc4)cc3)cc2)nn(Cc2ccc(C(C)(C)C)cc2)c1=O | 119

Target: T5, Peroxisome proliferator-activated receptor gamma (Homo sapiens, UniProt P37231)
T5 sequence (P37231 whole entry): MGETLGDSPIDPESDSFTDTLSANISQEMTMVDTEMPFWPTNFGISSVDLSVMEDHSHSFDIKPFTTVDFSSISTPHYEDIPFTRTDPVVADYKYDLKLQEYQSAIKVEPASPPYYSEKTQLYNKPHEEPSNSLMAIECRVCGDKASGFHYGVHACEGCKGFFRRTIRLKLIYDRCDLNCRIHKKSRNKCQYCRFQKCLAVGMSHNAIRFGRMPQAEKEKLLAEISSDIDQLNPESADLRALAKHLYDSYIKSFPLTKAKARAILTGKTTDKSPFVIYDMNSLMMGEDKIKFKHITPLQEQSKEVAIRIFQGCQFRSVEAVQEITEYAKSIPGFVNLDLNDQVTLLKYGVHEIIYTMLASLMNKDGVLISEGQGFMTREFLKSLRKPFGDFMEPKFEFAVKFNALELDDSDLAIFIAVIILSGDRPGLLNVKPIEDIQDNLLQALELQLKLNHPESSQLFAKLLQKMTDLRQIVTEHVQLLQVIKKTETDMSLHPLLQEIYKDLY
Test: Inhibition of human PPAR-gamma
Conditions: not given

Compound | IC50 [µM]
CCn1c(CCCc2ccc(-c3ccc(NS(=O)(=O)c4ccc(-c5ccc(OC)cc5)cc4)cc3)cc2)nn(Cc2ccc(C(C)(C)C)cc2)c1=O | > 100
